In general, inhibition in vivo refers to the relative decrease from the control value, in per cent. In general, IC50 refers to the concentration needed to halve the response being measured.

Here are results for 17 compounds from ChEMBL document CHEMBL1149811, “Synthesis of novel 4,6-disubstituted quinazoline derivatives, their anti-inflammatory and anti-cancer activity (cytotoxic) against U937 leukemia cell lines” (Eur J Med Chem, 2008).

SMILES strings stand for the structures. In brackets after ≈: the same amount, converted by molar mass.

Test [1] has as its system Rattus norvegicus. As to the kind of experiment: Antiinflammatory activity in Wistar rat assessed as inhibition of carrageenan-induced paw edema at 100 mg/kg, po. The class given is functional. The procedure, abridged: (§1)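 Male Wistar rats, fasted overnight, three per group. Given orally as 1% gum acacia suspension (test 100 mg/kg, indomethacin 10 mg/kg; controls vehicle). One hour later, 0.1 ml of 1% carrageenan injected sub-plantar into left hind paw. Paw volume measured by digital plethysmometer before carrageenan and at 3 h. Percent inhibition per rat versus mean control paw volume, reported as mean ± SE.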
(Carrageenan injected into the paw causes an acute inflammation.)

Test [2] relates to U-937. As to the kind of experiment: Cytotoxicity against human U937 cells after 2 days by MTT assay. The settings on record: U-937, 48 h. The class given is functional, cell-based. The procedure, abridged:
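U937 human histocytic lymphoma cells grown in RPMI-1640 with 10% FBS at 37 °C under CO2. Seeded at 2 × 10^4 cells/well and compounds added after 24 h. Viability read after two days by MTT (4 h at 37 °C, formazan dissolved in DMSO, absorbance 570 nm). Percent inhibition versus untreated control; IC50 (50% cell-number decrease) by linear regression; mean ± SE of four observations.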

Test [3] has as its system Rattus norvegicus. As to the kind of experiment: Antiinflammatory activity in Wistar rat assessed as inhibition of carrageenan-induced paw edema at 10 mg/kg, po. The class given is functional. The procedure, abridged: as §1

`O=C(O)[C@H](Cc1c[nH]c2ccccc12)Nc1nc(-c2ccccc2)nc2ccc(I)cc12`: in test [1], the inhibition in vivo at 100 mg/kg was found to be 0%. The compound further registered a half-maximal inhibitory concentration (IC50) in test [2] of 46.1 µg/mL (≈ 86.3 µM).

On to `O=C(O)[C@H](Cc1c[nH]c2ccccc12)Nc1nc(-c2ccccc2)nc2ccccc12`, for which the inhibition in vivo at 100 mg/kg in test [1] stood at 1.8%. Further, the IC50 in test [2] amounted to 74.8 µg/mL (≈ 183 µM).

`O=C(O)CNc1nc(-c2ccccc2)nc2ccccc12`: the inhibition in vivo at 100 mg/kg in test [1] turned out to be 0%.

For `O=C(O)CNc1nc(-c2ccccc2)nc2ccc(Br)cc12`, in test [1], the inhibition in vivo at 100 mg/kg was determined as 0%.

For the compound `O=C(O)CNc1nc(-c2ccccc2)nc2ccc(I)cc12`, in test [1], the inhibition in vivo at 100 mg/kg came out at 0%.

Take `C[C@H](Nc1nc(-c2ccccc2)nc2ccc(I)cc12)C(=O)O`: the inhibition in vivo at 100 mg/kg in test [1] amounted to 6.5%.

With `O=C(O)[C@H](Cc1ccccc1)Nc1nc(-c2ccccc2)nc2ccc(Br)cc12`, in test [1], the inhibition in vivo at 100 mg/kg turned out to be 0%. In test [2], this compound displayed an IC50 of 50.4 µg/mL (≈ 112 µM).

With `CC[C@H](C)[C@H](Nc1nc(-c2ccccc2)nc2ccccc12)C(=O)O`, the inhibition in vivo at 100 mg/kg in test [1] was determined as 4.1%. Moreover, inhibition in test [2] was half-maximal at 121 µg/mL (≈ 360 µM) (IC50).

With `CC[C@H](C)[C@H](Nc1nc(-c2ccccc2)nc2ccc(Br)cc12)C(=O)O`, the inhibition in vivo at 100 mg/kg in test [1] was found to be 0%. The compound also showed an IC50 in test [2] of 32 µg/mL (≈ 77.3 µM).

Take `CC[C@H](C)[C@H](Nc1nc(-c2ccccc2)nc2ccc(I)cc12)C(=O)O`: the inhibition in vivo at 100 mg/kg in test [1] came out at 0%. This compound showed an IC50 in test [2] of 52.4 µg/mL (≈ 114 µM).

For `O=C(O)[C@H](Cc1ccccc1)Nc1nc(-c2ccccc2)nc2ccccc12`, the inhibition in vivo at 100 mg/kg in test [1] is 0%.

As to `O=C(O)[C@H](Cc1c[nH]c2ccccc12)Nc1nc(-c2ccccc2)nc2ccc(Br)cc12`, in test [1], the inhibition in vivo at 100 mg/kg was 0%. In test [2], this compound showed an IC50 of 37.9 µg/mL (≈ 77.8 µM).

Regarding `C[C@H](Nc1nc(-c2ccccc2)nc2ccccc12)C(=O)O`, in test [1], the inhibition in vivo at 100 mg/kg was found to be 9.3%.

In the case of `C[C@H](Nc1nc(-c2ccccc2)nc2ccc(Br)cc12)C(=O)O`, the inhibition in vivo at 100 mg/kg in test [1] worked out at 0%. This compound had an IC50 in test [2] of 104 µg/mL (≈ 280 µM).

Regarding `O=C(O)[C@H](Cc1ccccc1)Nc1nc(-c2ccccc2)nc2ccc(I)cc12`, the inhibition in vivo at 100 mg/kg in test [1] is 3.7%. Besides, the IC50 in test [2] turned out to be 16.1 µg/mL (≈ 32.5 µM).

Compound `COc1cc([C@@H]2c3cc4c(cc3[C@@H](O[C@@H]3O[C@@H]5CO[C@@H](C)O[C@H]5[C@H](O)[C@H]3O)[C@H]3COC(=O)[C@H]23)OCO4)cc(OC)c1O` [ETOPOSIDE] came in with a half-maximal inhibitory concentration (IC50) in test [2] of 10.6 µg/mL (≈ 17.9 µM).

As for `COc1ccc2c(c1)c(CC(=O)O)c(C)n2C(=O)c1ccc(Cl)cc1` [INDOMETHACIN], in test [3], the inhibition in vivo at 10 mg/kg stood at 48%.
